Our source for the phage lysis inhibition and IC50 values is PubChem BioAssay AID624056 (Southern Research Specialized Biocontainment Screening …, 2012).

Each structure is given as a SMILES string. Values joined by “and” are separate entries in the source; they are usually repeats but may differ in a detail not shown here. Equal values may be shown once. Active and inactive are the calls of the source.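 The calls were made as follows: active = compounds specific to the target that block phage lysis by more than 30% when retested across doses; inactive = the rest, not confirmed on retesting.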

Test system in the first assay: not listed separately
Put plainly: E. coli EV36 sensitization to T7 phage – EV36 K1 hybrid, OD600, round 7, dose response (AID 624056). The settings on record: E. coli EV36 T7 phage lysis inhibition, OD600; at 5 µM (top of the series). In outline: (§1)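 assay system = E. coli EV36 K1:K-12 hybrid | quantity = 1:100 dilution of overnight culture | also added = T7 bacteriophage | compound = two-fold dilution series, 1% DMSO | incubation = 1.5 h compound at 37 °C, 3 h after phage | measured by = absorbance at 600 nm before and 3 h after phage addition | read-out = lysis of capsule-free cells via OD600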
On to `O=C(NCCc1ccncc1)c1ccc2ncsc2c1`, for which the phage lysis inhibition is 124% (inactive).

`CC(C)(C)c1ccc(-c2cc(NC(=O)c3ccc(Br)s3)c(C(=O)O)s2)cc1`: the phage lysis inhibition is -11.6% (inactive). The same measure, in the same setting: as for `O=C(NCc1ccncc1)c1ccc2ncsc2c1`, the figure is 123% (inactive); as for `O=C(NC1CCNCC1)c1ccc2ncsc2c1`, 121% (inactive); as for `O=C(Nc1ccncc1)c1ccc2ncsc2c1`, 126% (inactive). Still for that read-out and setting: as for `O=C(Nc1cc(-c2ccc(OCCCC(F)(F)F)cc2)sc1C(=O)O)c1cc(Br)c(Br)o1`, the figure is -21.6% (inactive) and -21.4% (inactive); as for `O=C(Nc1cc(-c2ccc(OC(F)(F)F)cc2)sc1C(=O)O)c1cccc(F)c1`, 75.5% (inactive); as for `O=C(Nc1cc(-c2ccc(OC(F)(F)F)cc2)sc1C(=O)O)c1cc2ccccc2o1`, 2.17% (inactive).

The subject of a further assay is E. coli EV36 T7 phage lysis inhibition, OD600. The assay is described as above.
Conditions: not given
In outline: as §1
By IC50 is commonly meant the midpoint of a concentration-inhibition curve. As for `CCCc1ccc(-c2cc(NC(=O)c3c(F)cccc3F)c(C(=O)O)s2)cc1`, the IC50 is 0.56 µM. Still for that read-out and setting: as for `CCCc1ccc(-c2cc(NC(=O)c3cc(Br)c(Br)o3)c(C(=O)O)s2)cc1`, the figure is 2.35 µM. Still for that read-out and setting: to `O=C(Nc1cc(-c2ccc(OCCC(F)(F)F)cc2)sc1C(=O)O)c1ccc(Br)o1` belongs 0.32 µM; to `CCCc1ccc(-c2cc(NC(=O)c3ccc(Br)o3)c(C(=O)O)s2)cc1`, 0.34 µM. For the compound `O=C(O)c1sc(-c2ccc(OCC(F)(F)F)cc2)cc1NC(=O)c1c(F)cc(F)cc1F`, the half-inhibitory concentration (IC50) is 1.88 µM.

For `CCCCOc1ccc(-c2cc(NC(=O)c3c(F)cc(F)cc3F)c(C(=O)O)s2)cc1`, the IC50 is 0.33 µM.

In the case of `O=C(O)c1sc(-c2ccc(OCCC(F)(F)F)cc2)cc1NC(=O)c1c(F)cc(F)cc1F`, the IC50 was 0.44 µM.

Take `O=C(O)c1sc(-c2ccc(OCCCC(F)(F)F)cc2)cc1NC(=O)c1c(F)cccc1F`: the IC50 was 0.09 µM. Regarding `CCCc1ccc(-c2cc(NC(=O)c3c(F)cc(F)cc3F)c(C(=O)O)s2)cc1`, the 50% inhibitory concentration (IC50) was 1.52 µM. On the same count and under the same terms, as for `CCCCOc1ccc(-c2cc(NC(=O)c3cc(Br)c(Br)o3)c(C(=O)O)s2)cc1`, the figure is 0.96 µM; as for `CCOc1ccc(-c2cc(NC(=O)c3c(F)cc(F)cc3F)c(C(=O)O)s2)cc1`, 1.83 µM; as for `CCCCOc1ccc(-c2cc(NC(=O)c3ccc(Br)o3)c(C(=O)O)s2)cc1`, 0.32 µM. Still for that read-out and setting: to `CCOc1ccc(-c2cc(NC(=O)c3c(F)cccc3C(F)(F)F)c(C(=O)O)s2)cc1` belongs 2.65 µM. The same measure, in the same setting: as for `CCOc1ccc(-c2cc(NC(=O)c3c(F)cccc3F)c(C(=O)O)s2)cc1`, the figure is 0.41 µM; as for `O=C(Nc1cc(-c2ccc(OCC(F)(F)F)cc2)sc1C(=O)O)c1ccc(Br)o1`, 0.33 µM; as for `O=C(O)c1sc(-c2ccc(OCCC(F)(F)F)cc2)cc1NC(=O)c1c(F)cccc1F`, 0.05 µM. With `O=C(Nc1ccncc1)c1ccc2ncsc2c1`, the IC50 is 0.66 µM. The same measure, in the same setting: to `O=C(Nc1cc(-c2ccc(OC(F)(F)F)cc2)sc1C(=O)O)c1ccc(Br)o1` belongs 1.17 µM; to `O=C(O)c1sc(-c2ccc(OCCCC(F)(F)F)cc2)cc1NC(=O)c1c(F)cc(F)cc1F`, below 0.65 µM; to `CCCOc1ccc(-c2cc(NC(=O)c3c(F)cc(F)cc3F)c(C(=O)O)s2)cc1`, 0.53 µM. Consider `O=C(Nc1cc(-c2ccc(OCCCC(F)(F)F)cc2)sc1C(=O)O)c1ccc(Br)o1`, for which the IC50 is 0.48 µM.

As to `[N-]=[N+]=NCCOc1ccc(-c2cc(NC(=O)c3c(F)cccc3F)c(C(=O)O)s2)cc1`, the IC50 was 0.31 µM. For `O=C(O)c1sc(-c2ccc(OC(F)(F)F)cc2)cc1NC(=O)c1c(F)cccc1F`, the half-maximal inhibitory concentration (IC50) was 1.36 µM.

For the compound `O=C(O)c1sc(-c2ccc(OCC(F)(F)F)cc2)cc1NC(=O)c1c(F)cccc1F`, the IC50 is 0.35 µM. Same read-out and setting: to `CCCCOc1ccc(-c2cc(NC(=O)c3c(F)cccc3F)c(C(=O)O)s2)cc1` belongs 0.29 µM.
